ChEMBL document CHEMBL4422640, “Design, synthesis and biological evaluation of tetrazole-containing RXRα ligands as anticancer agents” (Eur J Med Chem, 2019)
Activity calls are given as the source filed them. The rule behind the calls is not given here.

How the values were obtained:
MCF7 [1] = experiment: Growth inhibition of human MCF7 cells after 48 hrs by MTT assay; format: functional, cell-based; details: MCF7, 48 h
Outline: (§1)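 MDA-MB-231 grown in DMEM, MCF-7 in MEM, each with 10% FBS, 37 °C, 5% CO2. Confluent cells exposed to compound, 0.195–100 μM, for 48 h. Then 2 mg/mL MTT for 4 h at 37 °C, formazan dissolved in DMSO, absorbance read at 490 nm. IC50 values are the mean of three independent experiments.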

MDA-MB-231 = experiment: Growth inhibition of human MDA-MB-231 cells after 48 hrs by MTT assay; format: functional, cell-based; details: MDA-MB-231, 48 h; outline: as §1
[2] = target: T1, Retinoic acid receptor RXR-alpha (Homo sapiens) (UniProt P19793); experiment: Antagonist activity at Gal4-fused human RXRalpha LBD (unknown origin) assessed as inhibition of 9-cis-retinoic acid-induced transactivation at 1 to 50 uM after 18 hrs by cell-based dual luciferase reporter gene assay
T1 sequence (whole entry): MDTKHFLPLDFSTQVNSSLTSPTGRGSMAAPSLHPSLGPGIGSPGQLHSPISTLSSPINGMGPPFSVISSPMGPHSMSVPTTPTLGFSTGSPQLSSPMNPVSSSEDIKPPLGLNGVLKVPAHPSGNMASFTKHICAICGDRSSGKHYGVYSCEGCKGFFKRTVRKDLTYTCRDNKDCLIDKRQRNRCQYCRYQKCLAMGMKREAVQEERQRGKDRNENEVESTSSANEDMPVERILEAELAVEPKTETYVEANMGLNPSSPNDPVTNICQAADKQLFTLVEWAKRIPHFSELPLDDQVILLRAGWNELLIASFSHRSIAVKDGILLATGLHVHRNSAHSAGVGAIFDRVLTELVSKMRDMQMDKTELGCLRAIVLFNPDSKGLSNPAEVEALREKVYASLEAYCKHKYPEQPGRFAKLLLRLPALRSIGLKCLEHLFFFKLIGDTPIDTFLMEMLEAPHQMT
Outline: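 Cells transfected with Gal4 reporter plus Gal4-RXRα/LBD plasmids for 24 h, then treated with compounds at 1, 10 and 50 µM in the presence of 9-cis-RA for 18 h. Firefly luciferase read from lysates, normalized to Renilla. A compound counted as antagonist when inhibition was dose-dependent.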

[3] = target: T1, Retinoic acid receptor RXR-alpha (Homo sapiens); experiment: Inhibition of RXRalpha in human HeLa cells assessed as increase in PARP cleavage at 15 uM after 8 hrs in presence of TNFalpha by Immunoblotting analysis; format: cell-based
Outline: (§2)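 Cells kept in medium with 0% FBS and treated with compound together with TNF-α (20 ng/mL). Exposure was 8 h for HeLa and 12 h for MCF-7. PARP cleavage read by immunoblot: 10% SDS-PAGE, nitrocellulose, blocking in 5% milk/TBST, HRP secondary antibody, ECL.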

HeLa = experiment: Induction of apoptosis in human HeLa cells assessed as increase in PARP cleavage at 20 uM after 8 hrs in presence of RXRalpha siRNA by Immunoblotting analysis; format: functional, cell-based
Outline: (§3)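 Cells transfected (Lipofectamine 2000) with control or RXRα siRNA for 48 h. HeLa (MEM, 10% FBS) then given compound at 20 μM for 8 h; MCF-7 (MEM, 10% FBS) given 30 μM for 12 h. Lysates run on 10% SDS-PAGE, transferred to nitrocellulose, probed for PARP cleavage and detected by ECL.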

[4] = target: T1, Retinoic acid receptor RXR-alpha (Homo sapiens); experiment: Inhibition of RXRalpha in human MCF7 cells assessed as increase in PARP cleavage at 30 uM after 12 hrs in presence of TNFalpha by Immunoblotting analysis; format: cell-based; outline: as §2
MCF7 [5] = experiment: Induction of apoptosis in human MCF7 cells assessed as increase in PARP cleavage at 30 uM after 12 hrs in presence of siRNA by Immunoblotting analysis; format: functional, cell-based; outline: as §3
[6] = target: T2, Retinoic acid receptor RXR-alpha (Homo sapiens, UniProt P19793); experiment: Inhibition of 9-cis-retinoic acid competition binding to RXRalpha LBD (unknown origin) by fluorescence quenching method
T2 sequence (P19793 whole entry): T1 sequence (whole entry)

[7] = target: T1, Retinoic acid receptor RXR-alpha (Homo sapiens); experiment: Inhibition of RXRalpha in human MCF7 cells assessed as increase in PARP cleavage after 12 hrs by Immunoblotting analysis; format: cell-based
Outline: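 MCF-7 cells in medium with 0% FBS treated with compounds, with or without TNF-α (20 ng/mL), for 12 h. PARP cleavage read by immunoblot (10% SDS-PAGE, ECL). For the RXRα-dependence check, cells got control or RXRα siRNA for 48 h, then compounds at 30 µM for 12 h.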

[8] = target: T1, Retinoic acid receptor RXR-alpha (Homo sapiens); experiment: Inhibition of RXRalpha in human HeLa cells assessed as increase in PARP cleavage after 8 hrs by Immunoblotting analysis; format: cell-based
Outline: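 HeLa cells in medium with 0% FBS treated with compounds, with or without TNF-α (20 ng/mL), for 8 h. PARP cleavage detected by immunoblot: 10% SDS-PAGE, nitrocellulose, 5% milk/TBST block, ECL detection. For the RXRα-dependence check, cells first got control or RXRα siRNA for 48 h, then compounds at 20 µM for 8 h.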

Compound	IC50 (MCF7 [1])	IC50 (MDA-MB-231)	Activity [2]	also measured
CC(C)c1ccc(/C=C2\C=C(CCc3nnn[nH]3)c3ccccc32)cc1	41.8 µM	15.6 µM	–	–
CC1=C(CCc2nnn[nH]2)c2ccccc2/C1=C\c1ccccc1C(F)(F)F	–	–	Active	–
CC1=C(CCc2nnn[nH]2)c2ccccc2/C1=C\c1cccc(Cl)c1	45.6 µM	24.7 µM	–	–
CC1=C(Cc2nnn[nH]2)c2ccccc2/C1=C\c1ccccc1C(F)(F)F	62.3 µM	40.8 µM	–	–
CC1=C(CCc2nnn[nH]2)c2ccccc2/C1=C\c1ccc(C(F)(F)F)cc1	39.4 µM	22.1 µM	–	–
CSc1ccc(/C=C2/C(C)=C(CCc3nnn[nH]3)c3ccccc32)cc1	–	–	Active	–
COc1ccc(/C=C2\C=C(Cc3nnn[nH]3)c3ccccc32)cc1	–	–	Active	–
CC(C)c1ccc(/C=C2\C=C(Cc3nnn[nH]3)c3ccccc32)cc1	–	–	Active	–
CSc1ccc(/C=C2/C(C)=C(Cc3nnn[nH]3)c3ccccc32)cc1	–	–	Active	–
CC1=C(Cc2nnn[nH]2)c2ccccc2/C1=C\c1ccc(C(F)(F)F)cc1	–	–	Active	–
CC1=C(CCc2nnn[nH]2)c2ccccc2/C1=C\c1ccccc1Cl	–	–	Active	–
CC1=C(Cc2nnn[nH]2)c2ccccc2/C1=C\c1cccs1	124 µM	53.3 µM	–	–
CC1=C(Cc2nnn[nH]2)c2ccccc2/C1=C\c1ccc(C(C)(C)C)cc1	38.4 µM	14.3 µM	–	–
COc1ccc(/C=C2/C(C)=C(CCc3nnn[nH]3)c3ccccc32)cc1	–	–	Active	–
CC(C)c1ccc(/C=C2/C=C(CC(=O)NO)c3cc(F)ccc32)cc1	20.8 µM	5 µM	–	inhibition [3]: Active; Activity (HeLa): inactive; inhibition [4]: Active; Activity (MCF7 [5]): inactive; Kd [6]: 1.13 µM
CC1=C(CCc2nnn[nH]2)c2ccccc2/C1=C\c1ccc(Cl)cc1	56.3 µM	15.2 µM	–	–
CC1=C(CC(=O)O)c2cc(F)ccc2/C1=C\c1ccc(C(C)C)cc1	–	–	–	Kd [6]: 2.38 µM
CC1=C(Cc2noc(=O)[nH]2)c2ccccc2/C1=C\c1ccc(C(C)C)cc1	23.8 µM	9.04 µM	–	–
CC1=C(CCc2nnn[nH]2)c2ccccc2/C1=C\c1ccc(OC(F)(F)F)cc1	17.3 µM	8.9 µM	–	inhibition [3]: Active; Activity (HeLa): inactive; inhibition [4]: Active; Activity (MCF7 [5]): inactive; Kd [6]: 1.59 µM; inhibition [7]: Dose-dependent effect; inhibition [8]: Dose-dependent effect
COc1ccc(/C=C2/C(C)=C(Cc3nnn[nH]3)c3ccccc32)cc1	104 µM	25.7 µM	–	–
CC1=C(CCc2nnn[nH]2)c2ccccc2/C1=C\c1ccc(C(C)C)cc1	27 µM	12.3 µM	–	–
CC1=C(CCc2nnn[nH]2)c2ccccc2/C1=C\c1cccc(C(F)(F)F)c1	28.8 µM	15.6 µM	–	–
CC1=C(CCc2nnn[nH]2)c2ccccc2/C1=C\c1ccc(C(C)(C)C)cc1	31.1 µM	12.5 µM	–	–
CC1=C(Cc2nnn[nH]2)c2ccccc2/C1=C\c1ccc(C(C)C)cc1	27.6 µM	8.48 µM	–	–
CC1=C(CCc2nnn[nH]2)c2ccccc2/C1=C\c1cccc2ccccc12	–	–	Active	inhibition [7]: Dose-dependent effect; inhibition [8]: Dose-dependent effect
CC1=C(Cc2nnn[nH]2)c2ccccc2/C1=C\c1ccc(OC(F)(F)F)cc1	–	–	Active	–
CC1=C(Cc2nnn[nH]2)c2ccccc2/C1=C\c1cccc(C(F)(F)F)c1	–	–	Active	–
